Compounds with a hit are over-represented: about 4.5% of the library has one in this group of screens.
PERK inhibitor: human PERK inhibition, primary cell-based screen. hit rate 0.17% among 220,000. CHO PERK-DD fusion, SEAP luminescence translation reporter. Q9NZJ5. inhibition, % at 5.6 µM;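 active means inhibition above the mean inhibition of all tested compounds plus 3 SD, set separately per screening campaign, cut at about 2.9% in these data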;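 further: PERK kinase domain activated by AP20187 dimerizer at 100 nM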
Mdm2 ligase inh: Mdm2 E3 ligase (human) inhibition; cell-based MDM2 ubiquitination luciferase reporter, 2 h; 0 = plate control, 100 = twice control, blank-subtracted; hit rate 0.11% among 210,000; Q00987; signal enhancement, % at 5 µM;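 active means signal enhancement of 30% or more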;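 further: luminescence tracks abundance of the self-degrading MDM2-luciferase fusion protein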
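system = mammalian cells stably expressing self-ubiquitinating, self-degrading MDM2 E3–luciferase fusion | quantity = 2000 cells per well seeded | incubation = 4 h cell settling then 2 h compound exposure, 37 °C | signal = SteadyLite luminescence, 15 min reagent step | benchmarks = plate control and blank wells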
APP 5'UTR act: APP 5'UTR luciferase reporter activation; SH-SY5Y APP 5'UTR luciferase reporter, luminescence; zero percent = DMSO vehicle wells; AID 1276; hit rate 1% among 190,000; activation, % at 2 µM;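 active means activation above a set limit, based on mean plus 3 SD of controls, cut at about 140% in these data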
STAT1 activator: increases IFN-gamma driven STAT1 reporter signal; hit rate 2.6% among 200,000; AID 932; NIH 3T3 STAT1-luciferase reporter, luminescence; 100% = IFN-gamma alone, no compound; activation (% of control), % at 5.5 µM;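 active means activation above the screen-wide mean activation plus 3 SD, cut at about 130% in these data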
NF-kB expr up: raises NF-kB expression in human neuronal cells; fold change at 12.5 µM; hit rate 1.6% among 190,000; NF-kB reporter expression; stronger effect = higher value; in the data active means fold change above about 3.3
AHR act: human AHR activation. activation, % at 5 µM. hit rate 2.5% among 320,000. P35869. AHR-responsive luciferase reporter cells, luminescence; in the data active means activation above about 47%
Target sequence (P35869 whole entry, looked up): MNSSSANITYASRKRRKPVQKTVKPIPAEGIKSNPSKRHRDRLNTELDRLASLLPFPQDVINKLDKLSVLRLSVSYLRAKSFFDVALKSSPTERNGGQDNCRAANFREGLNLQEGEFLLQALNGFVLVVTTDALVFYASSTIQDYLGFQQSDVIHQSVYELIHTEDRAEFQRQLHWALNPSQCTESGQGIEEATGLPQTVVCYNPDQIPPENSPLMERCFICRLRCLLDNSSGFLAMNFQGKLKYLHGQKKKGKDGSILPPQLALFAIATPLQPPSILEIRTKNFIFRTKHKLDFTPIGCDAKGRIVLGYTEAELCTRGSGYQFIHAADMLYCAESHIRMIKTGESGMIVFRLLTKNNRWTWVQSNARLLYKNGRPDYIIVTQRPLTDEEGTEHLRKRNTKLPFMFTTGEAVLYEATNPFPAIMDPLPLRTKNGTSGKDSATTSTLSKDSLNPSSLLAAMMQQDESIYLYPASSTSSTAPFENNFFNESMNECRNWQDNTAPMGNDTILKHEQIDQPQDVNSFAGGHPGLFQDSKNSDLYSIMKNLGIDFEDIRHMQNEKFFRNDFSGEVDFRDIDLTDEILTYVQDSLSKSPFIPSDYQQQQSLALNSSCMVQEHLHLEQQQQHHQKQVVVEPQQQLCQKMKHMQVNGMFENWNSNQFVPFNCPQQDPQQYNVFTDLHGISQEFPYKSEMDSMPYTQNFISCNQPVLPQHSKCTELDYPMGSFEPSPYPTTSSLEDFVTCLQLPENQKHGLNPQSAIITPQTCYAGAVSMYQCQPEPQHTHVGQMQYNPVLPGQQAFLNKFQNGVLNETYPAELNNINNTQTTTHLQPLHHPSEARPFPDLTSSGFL
STAT1 act conf: confirmation of STAT1 signaling activators | hit rate 97% among 1,200 | activation (% of control), % at 5.7 µM | AID 1262 | shares compounds with STAT1 activator | NIH 3T3 STAT1-luciferase reporter, IFN-gamma potentiation, luminescence; 100% = IFN-gamma EC80 alone, no compound;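 active means activation above a set limit carried over from the earlier primary STAT1 screen, cut at about 140% in these data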
NFkB act: counter-screen for STAT1 activators: NF-kappaB activation. shares compounds with STAT1 activator. HEK293T NF-kB luciferase reporter, TNF-alpha stimulated, luminescence; 100% = TNF-alpha with vehicle only. activation (% of control), % at 5.7 µM. hit rate 43% among 1,200. AID 1306;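 active means activation above the mean of solvent-only control wells plus 3 SD, set per campaign, cut at about 130% in these data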;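 further: TNF-alpha given at a submaximal dose yielding about 80% of full reporter signal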
STAT3 act 2: activates human STAT3, counter-screen to STAT1 activators. shares compounds with STAT1 activator. U3A cells STAT3-luciferase reporter, IL-6, luminescence; cells lack STAT1; 100 = IL-6 alone, no compound effect. activation (% of control), % at 5.7 µM. hit rate 46% among 1,200. AID 1316;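 active means activation above the solvent-only control well mean plus 3 SD, set per plate batch, cut at about 110% in these data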;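 further: higher means more STAT3 reporter activation so hits are non-selective activators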
Each line names hits and unclear results; the compound was inactive in the other large screens (follow-up assays come after a bar, where shown).

COC(=O)c1ccc(NC(=S)Nc2ccccn2)cc1	STAT1 activator 165 (no result: APP 5'UTR act) | STAT1 act conf 190 | NFkB act 135 | STAT3 act 2 inactive
N/C(=N\OC(=O)c1ccco1)c1ccccn1	none
COCC(=O)Nc1c(C(=O)Nc2ccc3c(c2)OCCO3)oc2ccccc12	APP 5'UTR act 195, STAT1 activator 176, AHR act 55 | STAT1 act conf 176 | NFkB act 140 | STAT3 act 2 inactive
C/C(=N\NC(=O)c1cccs1)c1ccncc1	none (no result: PERK inhibitor, Mdm2 ligase inh, APP 5'UTR act, STAT1 activator, NF-kB expr up)
CCN1CCN(C(=O)c2cc(COc3ccc(F)cc3F)on2)[C@@H](C)C1=O	none (no result: PERK inhibitor, Mdm2 ligase inh, APP 5'UTR act, STAT1 activator, NF-kB expr up)
CCOc1ccc(CCNC(=O)CCNC(=O)c2ccco2)cc1OCC	none (no result: PERK inhibitor, Mdm2 ligase inh, APP 5'UTR act, STAT1 activator, NF-kB expr up)
COc1ccc(-c2[nH]ncc2CN(CCO)CC23CC4CC(CC(C4)C2)C3)c(OC)c1	none
c1ccc2cc(OCc3nc4ccccc4[nH]3)ccc2c1	APP 5'UTR act 184, STAT1 activator 163, NF-kB expr up 5.1 (no result: Mdm2 ligase inh) | STAT1 act conf 200 | NFkB act inactive | STAT3 act 2 inactive
CCOC(=O)c1cnc2c(-c3ccccc3)cnn2c1C	APP 5'UTR act 155.0, STAT1 activator 154.3, NF-kB expr up 7.26 | STAT1 act conf 198.1 | NFkB act 134.7 | STAT3 act 2 inactive
O=c1oc(-c2cccs2)nc2ccccc12	none
Cc1ccccc1Nc1nc(N)nc(CSc2ccc(F)cc2)n1	APP 5'UTR act 168, STAT1 activator 156, NF-kB expr up 6 | STAT1 act conf 195 | NFkB act inactive | STAT3 act 2 125
Cc1ccc2nc(-c3ccc(NC(=S)NCCC(C)C)cc3)sc2c1	none (no result: Mdm2 ligase inh, NF-kB expr up)
NS(=O)(=O)c1ccc(NCC2COc3ccccc3O2)c([N+](=O)[O-])c1 (stereo unspecified)	none
c1ccc(CSCc2cn3ccccc3n2)cc1	STAT1 activator 152.9, NF-kB expr up 5.12 | STAT1 act conf 168.3 | NFkB act inactive | STAT3 act 2 111.1
CC(OC(=O)c1ccc([N+](=O)[O-])s1)C(=O)NC1CCCCC1C (stereo unspecified)	none (no result: PERK inhibitor, Mdm2 ligase inh, APP 5'UTR act, STAT1 activator, NF-kB expr up)
Cc1ccc(C(=O)Nc2ccc3c(c2)nc(CCNC(=O)c2ccco2)n3C)cc1	none (no result: PERK inhibitor, Mdm2 ligase inh, APP 5'UTR act, STAT1 activator, NF-kB expr up)
COc1cccc2cc(-c3cn4ccc(C)cc4n3)c(=O)oc12	STAT1 activator 169 (no result: Mdm2 ligase inh, NF-kB expr up) | STAT1 act conf 218 | NFkB act 134 | STAT3 act 2 inactive
CN(CC(=O)Nc1ccc(N2CCOCC2)cc1)C(=O)CSc1ccc(F)cc1	none (no result: PERK inhibitor, Mdm2 ligase inh, APP 5'UTR act, STAT1 activator, NF-kB expr up)
COc1cc(C(=O)NCC2CCCO2)cc(Br)c1OCc1ccccc1 (stereo unspecified)	none (no result: PERK inhibitor, Mdm2 ligase inh, APP 5'UTR act, STAT1 activator, NF-kB expr up)
COc1ccc2cc(-c3nc4ccccc4n3C)c(=O)oc2c1	STAT1 activator 155, NF-kB expr up 3.4 | STAT1 act conf 169 | NFkB act inactive | STAT3 act 2 117
O=C(Nc1nc2c(s1)CCCC2)c1ccc(Br)o1	APP 5'UTR act 163, STAT1 activator 165, NF-kB expr up 6.2 | STAT1 act conf 217 | NFkB act inactive | STAT3 act 2 inactive
CC(=O)c1sc(NC(=O)c2ccc(Br)o2)nc1C	none (no result: PERK inhibitor, Mdm2 ligase inh, APP 5'UTR act, STAT1 activator, NF-kB expr up)
Cc1cc(C)n(CCC(=O)Nc2ccc(-c3ccno3)cc2)n1	none (no result: PERK inhibitor, Mdm2 ligase inh, APP 5'UTR act, STAT1 activator, NF-kB expr up)
COc1ccc2c(c1)CC/C2=N\OC(=O)c1cccc(C)c1	STAT1 activator 165, NF-kB expr up 5.9 | STAT1 act conf 183 | NFkB act 137 | STAT3 act 2 inactive
COc1ccc(/C=N/NC(=O)CCn2nnc3ccccc32)cc1	none (no result: APP 5'UTR act, STAT1 activator, NF-kB expr up)
Cc1cc(C)n(-c2nnc(NC34CC5CC(CC(C5)C3)C4)nn2)n1	STAT1 activator 162 | STAT1 act conf 182 | NFkB act 145 | STAT3 act 2 159
NC(=O)c1ccccc1N/C=C/C(=O)c1ccc(F)cc1	APP 5'UTR act 136.2, STAT1 activator 153.8, NF-kB expr up 4.19 (no result: AHR act) | STAT1 act conf 189.1 | NFkB act inactive | STAT3 act 2 inactive
C=C(C)CN(CC)C(=O)CCc1nnc(CCCc2ccccc2)o1	STAT1 activator 154 | STAT1 act conf 172 | NFkB act inactive | STAT3 act 2 123
Cc1cc(C(=O)CN2CCC(C)CC2)c(C)n1-c1ccc(F)cc1	APP 5'UTR act 136.0, STAT1 activator 157.0 | STAT1 act conf 164.1 | NFkB act inactive | STAT3 act 2 118.1
CCOC(=O)/C(C#N)=C/c1cc(C)n(-c2ccccc2)c1C	APP 5'UTR act 153.2, STAT1 activator 164.6 | STAT1 act conf 255.1 | NFkB act inactive | STAT3 act 2 inactive
CC(=O)c1ccc(NCC2COc3ccccc3O2)c([N+](=O)[O-])c1 (stereo unspecified)	APP 5'UTR act 145, STAT1 activator 159 | STAT1 act conf 229 | NFkB act 140 | STAT3 act 2 220
CCOC(=O)c1sc2nc(-c3cccnc3)ccc2c1N	APP 5'UTR act 156, STAT1 activator 176, NF-kB expr up 8.2 | STAT1 act conf 251 | NFkB act 141 | STAT3 act 2 115
COC(=O)c1sccc1NC(=O)Nc1cccc(C)c1	STAT1 activator 159 | STAT1 act conf 177 | NFkB act 134 | STAT3 act 2 123
N/C(=N\OC(=O)c1ccccc1Cl)c1ccncc1	STAT1 activator 162, AHR act 59 (no result: Mdm2 ligase inh, NF-kB expr up) | STAT1 act conf 155 | NFkB act inactive | STAT3 act 2 inactive
COc1cccc(CC(=O)Nc2cccc3ccccc23)c1	none (no result: PERK inhibitor, Mdm2 ligase inh, APP 5'UTR act, STAT1 activator, NF-kB expr up)
COc1ccc(Cc2nc(-c3ccccn3)no2)cc1	none
CCOC(=O)CNC(=S)N(Cc1ccco1)Cc1ccccc1Cl	none (no result: PERK inhibitor, Mdm2 ligase inh, APP 5'UTR act, STAT1 activator, NF-kB expr up)
C=C[C@@H]1c2cccc(C)c2N(S(=O)(=O)c2ccc(C)cc2)[C@H](c2ccc(OC(C)=O)cc2)C1(C#N)C#N	none (no result: PERK inhibitor, Mdm2 ligase inh, APP 5'UTR act, STAT1 activator, NF-kB expr up)
CCCC(=O)Nc1ccc(-c2nc3cc(C)c(C)cc3o2)cc1	STAT1 activator 202, NF-kB expr up 4.7 | STAT1 act conf 224 | NFkB act 141 | STAT3 act 2 122
Cn1ccs/c1=N\C(=O)Nc1cccc(Cl)c1	STAT1 activator 156.2, NF-kB expr up 3.74 | STAT1 act conf 184.0 | NFkB act 134.4 | STAT3 act 2 inactive
O=C(NCCCN1CCOCC1)/C(=C/c1ccc(F)cc1)NC(=O)c1ccccc1	none
C=CCN1C(=O)c2ccc(C(=O)N(CCC)CC(=O)Nc3ccccc3C)cc2C1=O	none (no result: PERK inhibitor, Mdm2 ligase inh, APP 5'UTR act, STAT1 activator, NF-kB expr up)
